This is an account of results in ChEMBL document CHEMBL1764958, “Synthesis and biological evaluation of 3,7-diazabicyclo[4.3.0]nonan-8-ones as potential nootropic and analgesic drugs” (2011).

Test [1] concerns Mus musculus. The test is described as follows: Antiamnesic activity in ip dosed mouse assessed as reversal of scopolamine-induced amnesia after 20 mins by passive-avoidance test. The test is classed as functional. Conditions: for minimal effective dose: Mus musculus, ip, 20 min, read-out: MED.
Test [2] relates to Mus musculus. The experiment in a line: Antiamnesic activity in mouse assessed as reversal of scopolamine-induced amnesia at 10 mg/kg, ip after 20 mins by passive-avoidance test. The test is classed as functional, organism-based. Details: dose 10 mg/kg. The method, boiled down:
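Mice; compounds dissolved in saline, given ip 20 min before the training session of the passive-avoidance test. Scopolamine injected immediately after punishment. Doses tested up to 10 mg/kg; activity read as reversal of scopolamine-induced amnesia at retention. Each value is the mean of 8-18 mice, compared against scopolamine-treated mice.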

The subject of test [3] is Rattus norvegicus. The experiment in a line: Antihyperalgesic activity in rat assessed as reversal of oxaliplatin-induced mechanical hyperalgesia at 10 mg.kg, ip by paw pressure test. The format is functional, organism-based. Summed up: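 Rats received oxaliplatin 2.4 mg/kg ip on 5 consecutive days each week, for 15 injections totalling 36 mg/kg. Mechanical hyperalgesia was then measured by the paw-pressure test after a single ip dose of 10 mg/kg. Pregabalin 30 mg/kg po served as reference.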

Test [4] concerns Rattus norvegicus. The experiment in a line: Antihyperalgesic activity in rat assessed as reversal of oxaliplatin-induced mechanical hyperalgesia at 50 to 100 mg.kg, iv by paw pressure test. The format is functional.
The species named for test [5] is Mus musculus. The experiment in a line: Antihyperalgesic activity against thermal hyperalgesia in saline treated mouse diabetic neuropathy model assessed as licking latency time after 30 mins by hot plate test (reference value: 18 +/- 1.5 sec).
Test [6] is filed under the species Mus musculus. The test is described as follows: Antihyperalgesic activity against thermal hyperalgesia in saline treated mouse diabetic neuropathy model assessed as licking latency time after 15 mins by hot plate test (reference value: 18.1 +/- 1.1 sec).
For test [7], the species on record is Mus musculus. The test is described as follows: Antihyperalgesic activity against thermal hyperalgesia in saline treated mouse diabetic neuropathy model assessed as licking latency time after 45 mins by hot plate test (reference value: 17.8 +/- 1.5 sec). A general note: In hot-plate and tail-flick tests a longer latency is read as antinociception.
The species entered for test [8] is Mus musculus. The experiment in a line: Antihyperalgesic activity against thermal hyperalgesia in saline treated mouse diabetic neuropathy model assessed as licking latency time after 60 mins by hot plate test (reference value: 18.4 +/- 1.6 sec).
Test [9] is filed under the species Mus musculus. The experiment in a line: Antihyperalgesic activity against streptozotocin-induced thermal hyperalgesia in mouse diabetic neuropathy model assessed as licking latency time after 15 mins by hot plate test (reference value: 9.4 +/- 1.3 sec).
For test [10], the species on record is Mus musculus. The test is described as follows: Antihyperalgesic activity against streptozotocin-induced thermal hyperalgesia in mouse diabetic neuropathy model assessed as licking latency time after 45 mins by hot plate test (reference value: 9.3 +/- 1.2 sec).
For test [11], the species on record is Mus musculus. The test is described as follows: Antihyperalgesic activity against streptozotocin-induced thermal hyperalgesia in mouse diabetic neuropathy model assessed as licking latency time after 30 mins by hot plate test (reference value: 10.1 +/- 0.8 sec).
For test [12], the species on record is Mus musculus. The experiment in a line: Antihyperalgesic activity against streptozotocin-induced thermal hyperalgesia in mouse diabetic neuropathy model assessed as licking latency time after 60 mins by hot plate test (reference value: 10.4 +/- 1.2 sec).

Activity calls are given as the source filed them. No cut-off for these calls is given here.

Regarding `CC(=O)NC1CCN(S(=O)(=O)C(C)C)CC1`, in the test on Mus musculus [1], the minimal effective dose is 1 mg/kg. For `CC(=O)NC1CCN(C(=O)c2ccccc2)CC1`, in the test with Mus musculus [1], the minimal effective dose was 10 mg/kg. On to `CC(C)S(=O)(=O)N1CC[C@@H]2NC(=O)C[C@@H]2C1`, for which the outcome in the test on Mus musculus [2] was inactive. Consider `O=C1CC2CN(S(=O)(=O)c3ccc(F)cc3)CCC2N1` (racemic; form 1), for which, in the test with Rattus norvegicus [3], the result was Active. Same read-out and setting: the entry for `O=C1CC2CN(S(=O)(=O)c3ccc(F)cc3)CCC2N1` (racemic; form 2) is “Active”. Turning to `O=C1C[C@@H]2CN(S(=O)(=O)c3ccc(F)cc3)CC[C@@H]2N1` (relative stereo), the MED with Mus musculus [1] came out at 0.1 mg/kg.

`O=C1C[C@@H]2CN(C(=O)c3ccccc3)CC[C@@H]2N1` (relative stereo): the minimal effective dose in the test on Mus musculus [1] was 3 mg/kg. On to `O=C1C[C@H]2CN(S(=O)(=O)c3ccc(F)cc3)CC[C@@H]2N1` (relative stereo), for which the MED in the test on Mus musculus [1] was found to be 1 mg/kg. For `O=C1C[C@H]2CN(C(=O)c3ccccc3)CC[C@@H]2N1` (relative stereo), in the test with Mus musculus [1], the minimal effective dose is 3 mg/kg. Still for that read-out and setting: the figure for `CC(C)S(=O)(=O)N1CC[C@@H]2NC(=O)C[C@H]2C1` (relative stereo) is 10 mg/kg. In the case of `O=C1C[C@@H]2CN(S(=O)(=O)c3ccc(F)cc3)CC[C@@H]2N1` (stereo in doubt; (+)-4), the Activity with Rattus norvegicus [4] amounted to 75%. `O=C1C[C@@H]2CN(S(=O)(=O)c3ccc(F)cc3)CC[C@@H]2N1` (stereo in doubt; (-)-4): the minimal effective dose in the test with Mus musculus [1] came out at 0.1 mg/kg. Same read-out and setting: under `O=C1C[C@H]2CN(S(=O)(=O)c3ccc(F)cc3)CC[C@@H]2N1` (stereo in doubt; (-)-7) stands 1 mg/kg. As for `O=C1O[C@H]([C@@H](O)CO)C(O)=C1O` [ASCORBIC ACID], the Activity with Rattus norvegicus [4] was 50%. Regarding `O=C(O)CCCCC1CCSS1` (stereo not drawn) [LIPOIC ACID, ALPHA], the Activity with Rattus norvegicus [4] is 50%. Consider `NC(=O)CN1CCCC1=O` [PIRACETAM], for which, in the test on Mus musculus [1], the minimal effective dose turned out to be 30 mg/kg. Consider `CC(=O)NC1CCN(S(=O)(=O)c2ccc(F)cc2)CC1` [SAPUNIFIRAM], for which the minimal effective dose in the test with Mus musculus [1] worked out at 0.01 mg/kg. In the test with Rattus norvegicus [3], the result was inactive. Also, the Time in the test filed under Mus musculus [5] is listed as 15.7 s; in the test filed under Mus musculus [6] it was 16.5 s; in the test filed under Mus musculus [7] it was 16.3 s; in the test filed under Mus musculus [8], 15.6 s; in the test filed under Mus musculus [9] it was 15.6 s; in the test listed under Mus musculus [10], 10.4 s. Besides, the values for the Time in the test listed under Mus musculus [11] and in the test listed under Mus musculus [12] were 12.4 s and 11.2 s, respectively.
